In ChEMBL document CHEMBL4732164, “Structure-Based Design of Potent Selective Nanomolar Type-II Inhibitors of Glycogen Synthase Kinase-3β” (J Med Chem, 2021):
The source made the active and inactive calls. The calls are words filed in the database; no cut-off is given here.

How the values were obtained:
[1] = target: T1, Glycogen synthase kinase-3 beta (Homo sapiens, UniProt P49841); experiment: Inhibition of recombinant human GSK-3beta using phosphorylated polypeptide as substrate incubated for 30 mins in presence of ATP by kinase-glo luminescence assay
Procedure, shortened: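 Buffer is 50 mM HEPES pH 7.5, 1 mM EDTA, 1 mM EGTA, 15 mM magnesium acetate. Runs 30 min at 30 °C; luminescence read 10 min after reagent. Inhibition is relative to no-inhibitor maximal activity.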
Target sequence in this assay (P49841 whole entry): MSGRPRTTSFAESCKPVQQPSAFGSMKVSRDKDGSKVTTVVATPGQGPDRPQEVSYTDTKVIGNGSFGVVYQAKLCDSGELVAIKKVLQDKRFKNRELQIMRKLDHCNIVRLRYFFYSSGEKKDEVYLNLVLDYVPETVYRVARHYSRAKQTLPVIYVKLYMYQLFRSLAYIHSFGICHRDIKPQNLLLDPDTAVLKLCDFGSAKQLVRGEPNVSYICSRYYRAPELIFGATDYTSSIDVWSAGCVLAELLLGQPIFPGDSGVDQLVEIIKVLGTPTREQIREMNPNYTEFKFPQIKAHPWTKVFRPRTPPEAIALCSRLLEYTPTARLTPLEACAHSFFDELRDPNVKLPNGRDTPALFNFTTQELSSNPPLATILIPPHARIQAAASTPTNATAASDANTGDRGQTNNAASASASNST

SH-SY5Y = experiment: Neuroprotective activity against OA-induced neuronal injury in human SH-SY5Y cells assessed as reduction in cell death at 0.1 to 10 uM pre-incubated for 1 hrs followed by OA addition measured after 24 hrs by MTT assay; format: functional, cell-based; details: dose 0.1-10 µM
Procedure, shortened: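 SH-SY5Y cells (DMEM, 10% FBS, 1% pen/strep, 37 °C, 5% CO2) seeded at 60,000/well and grown 48 h. Compound (0.1, 0.5, 1, 5, 10 μM) added 1 h before okadaic acid at 30 nM, then 24 h. Viability by MTT (0.5 mg/mL, ≥4 h), formazan in DMSO, A595, as % control. Mean ± SEM, three independent experiments.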

[2] = target: T1, Glycogen synthase kinase-3 beta; experiment: Inhibition of recombinant human GSK-3beta at 50 uM using phosphorylated polypeptide as substrate incubated for 30 mins in presence of ATP by kinase-glo luminescence assay relative to control
Procedure, shortened: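 Kinase-Glo luminescence: 20 ng enzyme with test compound (DMSO ≤1% final), 25 μM substrate, 1 μM ATP. Buffer is 50 mM HEPES pH 7.5, 1 mM EDTA, 1 mM EGTA, 15 mM magnesium acetate. Runs 30 min at 30 °C; luminescence read 10 min after reagent. Inhibition is relative to no-inhibitor maximal activity.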
Target sequence in this assay (P49841 whole entry, looked up): as the sequence (P49841 whole entry) above

[3] = Inhibition of Ustilago maydis GSK-3beta using Ser/Thr 6 peptide as substrate preincubated for 60 mins followed by ATP and substrate addition and measured after 45 mins by Z'lyte assay; design: species or system Mycosarcoma maydis
[4] = target: Cyclin-dependent kinase 2 (Homo sapiens) (UniProt P24941); experiment: Inhibition of CDK2 (unknown origin) assessed as enzyme remaining activity at 5 uM relative to control
[5] = target: Cyclin-dependent kinase 5 (Homo sapiens) (UniProt Q00535); experiment: Inhibition of CDK5 (unknown origin) assessed as enzyme remaining activity at 5 uM relative to control
Sequence of Cyclin-dependent kinase 5 (Homo sapiens) (Q00535 whole entry, looked up): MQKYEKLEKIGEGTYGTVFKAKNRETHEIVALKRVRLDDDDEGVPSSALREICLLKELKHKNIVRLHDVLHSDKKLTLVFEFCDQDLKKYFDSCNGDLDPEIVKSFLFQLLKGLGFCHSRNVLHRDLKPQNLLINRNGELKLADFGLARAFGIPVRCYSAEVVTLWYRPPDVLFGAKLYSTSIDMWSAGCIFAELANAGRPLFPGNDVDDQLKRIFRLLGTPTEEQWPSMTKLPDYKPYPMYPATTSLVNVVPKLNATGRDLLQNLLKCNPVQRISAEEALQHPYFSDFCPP

[6] = target: Cyclin-dependent kinase 9 (Homo sapiens) (UniProt P50750); experiment: Inhibition of CDK9 (unknown origin) assessed as enzyme remaining activity at 5 uM relative to control
Sequence of Cyclin-dependent kinase 9 (Homo sapiens) (P50750 whole entry): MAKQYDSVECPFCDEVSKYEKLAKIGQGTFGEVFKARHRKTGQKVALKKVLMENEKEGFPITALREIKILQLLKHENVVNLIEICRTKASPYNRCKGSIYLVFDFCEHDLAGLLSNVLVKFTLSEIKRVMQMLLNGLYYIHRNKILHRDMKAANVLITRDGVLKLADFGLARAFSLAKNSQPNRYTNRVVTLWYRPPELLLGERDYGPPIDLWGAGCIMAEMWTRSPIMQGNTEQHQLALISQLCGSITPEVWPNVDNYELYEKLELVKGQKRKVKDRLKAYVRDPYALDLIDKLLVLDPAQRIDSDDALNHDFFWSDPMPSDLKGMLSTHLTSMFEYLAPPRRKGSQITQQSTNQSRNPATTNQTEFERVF

[7] = target: Mitogen-activated protein kinase 3 (Homo sapiens) (UniProt P27361); experiment: Inhibition of ERK1 (unknown origin) assessed as enzyme remaining activity at 5 uM relative to control
Sequence of Mitogen-activated protein kinase 3 (Homo sapiens) (P27361 whole entry): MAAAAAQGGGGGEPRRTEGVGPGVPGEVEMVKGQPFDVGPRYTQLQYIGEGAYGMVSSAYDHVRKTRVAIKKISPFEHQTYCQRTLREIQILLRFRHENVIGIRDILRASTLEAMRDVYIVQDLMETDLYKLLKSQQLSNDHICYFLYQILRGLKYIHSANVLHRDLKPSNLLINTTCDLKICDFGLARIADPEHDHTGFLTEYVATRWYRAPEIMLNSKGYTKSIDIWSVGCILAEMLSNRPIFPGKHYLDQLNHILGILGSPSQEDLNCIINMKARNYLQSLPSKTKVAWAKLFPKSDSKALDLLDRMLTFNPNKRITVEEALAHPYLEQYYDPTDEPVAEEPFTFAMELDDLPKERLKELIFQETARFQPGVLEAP

[8] = target: Mitogen-activated protein kinase 1 (Homo sapiens) (UniProt P28482); experiment: Inhibition of ERK2 (unknown origin) assessed as enzyme remaining activity at 5 uM relative to control
Sequence of Mitogen-activated protein kinase 1 (Homo sapiens) (P28482 whole entry): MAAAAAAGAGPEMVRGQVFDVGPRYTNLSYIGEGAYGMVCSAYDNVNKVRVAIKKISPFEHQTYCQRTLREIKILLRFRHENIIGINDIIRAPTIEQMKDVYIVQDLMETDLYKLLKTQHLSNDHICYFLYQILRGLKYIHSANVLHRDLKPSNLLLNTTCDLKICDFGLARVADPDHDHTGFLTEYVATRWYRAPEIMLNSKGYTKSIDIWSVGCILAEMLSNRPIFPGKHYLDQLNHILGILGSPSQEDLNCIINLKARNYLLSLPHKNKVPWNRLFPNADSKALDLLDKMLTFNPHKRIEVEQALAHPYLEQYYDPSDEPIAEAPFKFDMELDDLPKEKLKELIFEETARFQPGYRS

Homo sapiens = organism: Homo sapiens; experiment: Inhibition of PKA (unknown origin) assessed as enzyme remaining activity at 5 uM relative to control
[9] = target: RAC-alpha serine/threonine-protein kinase (Homo sapiens) (UniProt P31749); experiment: Inhibition of PKBalpha (unknown origin) assessed as enzyme remaining activity at 5 uM relative to control
Sequence of RAC-alpha serine/threonine-protein kinase (Homo sapiens) (P31749 whole entry): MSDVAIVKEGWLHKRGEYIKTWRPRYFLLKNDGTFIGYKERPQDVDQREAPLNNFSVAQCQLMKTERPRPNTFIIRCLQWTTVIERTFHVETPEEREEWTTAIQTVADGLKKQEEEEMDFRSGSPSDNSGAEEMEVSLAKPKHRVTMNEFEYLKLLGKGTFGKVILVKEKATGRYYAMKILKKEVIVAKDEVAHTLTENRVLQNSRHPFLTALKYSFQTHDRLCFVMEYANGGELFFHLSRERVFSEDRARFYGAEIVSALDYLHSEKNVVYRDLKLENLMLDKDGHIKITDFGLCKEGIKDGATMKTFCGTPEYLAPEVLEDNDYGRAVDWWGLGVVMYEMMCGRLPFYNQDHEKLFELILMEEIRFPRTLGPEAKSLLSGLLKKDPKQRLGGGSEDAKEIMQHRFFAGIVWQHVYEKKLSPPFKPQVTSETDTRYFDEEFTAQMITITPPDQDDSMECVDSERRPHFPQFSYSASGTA

[10] = target: Protein kinase C alpha type (Homo sapiens) (UniProt P17252); experiment: Inhibition of PKCalpha (unknown origin) assessed as enzyme remaining activity at 5 uM relative to control
[11] = target: Protein kinase C gamma type (Homo sapiens) (UniProt P05129); experiment: Inhibition of PKCgamma (unknown origin) assessed as enzyme remaining activity at 5 uM relative to control
[12] = target: Glycogen synthase kinase-3 alpha (Homo sapiens) (UniProt P49840); experiment: Inhibition of GSK3alpha (unknown origin) assessed as enzyme remaining activity at 5 uM relative to control
Sequence of Glycogen synthase kinase-3 alpha (Homo sapiens) (P49840 2-483 limits assumed): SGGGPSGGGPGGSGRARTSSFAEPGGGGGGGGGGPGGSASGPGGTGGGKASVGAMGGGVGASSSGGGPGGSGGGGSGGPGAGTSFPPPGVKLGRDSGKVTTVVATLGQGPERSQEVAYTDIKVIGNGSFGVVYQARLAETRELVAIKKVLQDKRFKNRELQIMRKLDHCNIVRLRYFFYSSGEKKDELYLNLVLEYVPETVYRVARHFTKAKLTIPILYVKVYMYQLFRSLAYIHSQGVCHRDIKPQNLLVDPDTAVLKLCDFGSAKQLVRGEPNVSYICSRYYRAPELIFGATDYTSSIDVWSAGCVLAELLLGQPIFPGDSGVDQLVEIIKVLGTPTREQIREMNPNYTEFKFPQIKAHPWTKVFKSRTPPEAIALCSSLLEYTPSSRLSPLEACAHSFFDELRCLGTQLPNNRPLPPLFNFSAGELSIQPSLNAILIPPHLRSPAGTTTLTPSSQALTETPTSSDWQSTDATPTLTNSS

SMILES	IC50 [1] [µM]	inhibition [2] [%]	further results
CC(C)(C)c1cc(NC(=O)Nc2ccc(Cl)cc2)n(-c2cccc(N)c2)n1			IC50 [3]: 7.8 µM
Cc1ccc(-n2nc(C(C)(C)C)cc2NC(=O)Nc2ccc(OCCN3CCOCC3)cc2)cc1			IC50 [3]: 10.3 µM
O=C(c1ccncc1)N1C[C@@H](F)[C@@H](OCc2nc3ccc(F)cc3[nH]2)C1	> 50	19	
CNC(=O)c1cc(Oc2ccc(NC(=O)Nc3ccc(Cl)c(C(F)(F)F)c3)cc2)ccn1 [SORAFENIB]			IC50 [3]: 0.71 µM
O=C(Nc1cccc(C(F)(F)F)c1)N[C@H]1CO[C@H]2[C@@H]1OC[C@H]2OC(=O)Nc1cccc2ccccc12	> 50	35	
COC(=O)c1cccc(NC(=S)N[C@H]2CO[C@H]3[C@@H]2OC[C@H]3OC(=O)Nc2cccc(C(F)(F)F)c2)c1	> 50	21	
CS(=O)(=O)c1ccc(CN2C[C@@H](F)[C@@H](OCc3nc4cc(C(F)(F)F)ccc4[nH]3)C2)cc1	> 50	19	
CNC(=O)c1cc(Oc2ccc(NC(=O)Nc3cc(C(F)(F)F)c(Cl)cc3OCCCC(=O)O)cc2)ccn1			IC50 [3]: 0.057 µM
N#Cc1ccc(CN2C[C@@H](F)[C@@H](OCc3nc4cc(C(F)(F)F)ccc4[nH]3)C2)cc1	> 50	2	
Cn1sc(=O)n(Cc2ccccc2)c1=O			Activity (SH-SY5Y): Active
O=C(Nc1cccc2ccccc12)N[C@H]1CO[C@H]2[C@@H]1OC[C@H]2OC(=O)Nc1ccccc1	> 50	21	
O=C(Nc1cccc(C(F)(F)F)c1)N[C@H]1CO[C@H]2[C@@H]1OC[C@@H]2n1nnnc1-c1cccc(CN2CCCC2)c1	> 50	7	
O=C(Nc1cccc2ccccc12)O[C@@H]1CO[C@H]2[C@@H]1OC[C@@H]2NC(=S)Nc1ccc(Cl)cc1	> 50	39	
O=C(c1ccccc1)N1C[C@@H](F)[C@@H](OCc2nc3cc(C(F)(F)F)ccc3[nH]2)C1	> 50	7	
O=C(Nc1cccc(C(F)(F)F)c1)O[C@@H]1CO[C@H]2[C@@H]1OC[C@@H]2NC(=S)Nc1ccc(Cl)cc1	> 50	41	
CC(C)(C)c1cc(NC(=O)Nc2ccc(OCCN3CCOCC3)c3ccccc23)n(-c2cccc(N)c2)n1			IC50 [3]: 1.1 µM
O=C(c1cccnc1)N1C[C@@H](F)[C@@H](OCc2nc3cc(C(F)(F)F)ccc3[nH]2)C1	> 50	14	
O=C(O)CCCNC(=O)c1cc(Oc2ccc(NC(=O)Nc3ccc(Cl)c(C(F)(F)F)c3)cc2)ccn1			IC50 [3]: 0.154 µM
CCOC(=O)Cc1ccc(-n2nc(C(C)(C)C)cc2NC(=O)Nc2ccc(OCCN3CCOCC3)c3ccccc23)cc1			IC50 [3]: 1.8 µM
CSc1cccc(NC(=O)NC2C[C@@H]3CCCN2CC3CN(C)c2ccccc2)c1 (stereo partly specified)	> 50	1	
CC(=O)Nc1ccc(CN2C[C@@H](F)[C@@H](OCc3nc4cc(C)c(C)cc4[nH]3)C2)cc1	> 50	2	
Cc1ccc(-n2nc(C(C)(C)C)cc2NC(=O)Nc2ccc(OCCN3CCOCC3)c3ccccc23)cc1 [DORAMAPIMOD]			IC50 [3]: 1.06 µM
Cn1c(CO[C@H]2CN(Cc3c[nH]c4ccccc34)C[C@H]2F)nc2ccccc21	> 50	14	
COc1ccc2nc(CO[C@H]3CN(Cc4ccnc5ccccc45)C[C@H]3F)[nH]c2c1	> 50	13	
CC(C)=CC(=O)N1CC(NC(=O)Nc2ccc(F)cc2F)CC1C(=O)N[C@H](Cc1c[nH]c2ccccc12)C(N)=O (stereo partly specified)	> 50	5	
Cn1cccc1C(=O)N1C[C@H](NC(=O)Nc2ccc(F)cc2F)C[C@@H]1C(=O)N[C@H](Cc1c[nH]c2ccccc12)C(N)=O	> 50	6	

Further lines, with some results ahead:

IC50 [1] [µM]	inhibition [2] [%]	SMILES	further results
2.06		O=C(Nc1cccc(C(F)(F)F)c1)N[C@H]1CO[C@H]2[C@@H]1OC[C@@H]2Nc1nccc(-c2cccc(F)c2)n1	Activity (SH-SY5Y): Active
> 50	33	COc1ccc(C(=O)N2C[C@@H](F)[C@@H](OCc3nc4cc(C(F)(F)F)ccc4[nH]3)C2)cc1	
1.08		O=C(Nc1cccc(C(F)(F)F)c1)O[C@@H]1CO[C@H]2[C@@H]1OC[C@@H]2Nc1nccc(-c2ccc3c(c2)OCO3)n1	Activity (SH-SY5Y): inactive
> 50	5	Cc1cc2nc(CO[C@H]3CN(Cc4cccnc4)C[C@H]3F)[nH]c2cc1C	
> 50	5	CSCC(=O)N1C[C@@H](NC(=O)Nc2cccc(SC)c2)C[C@H]1C(=O)N[C@H](Cc1c[nH]c2ccccc12)C(N)=O	
> 50	26	Cc1nn(-c2ccccc2[N+](=O)[O-])c(C)c1[C@@H]1C=C[C@@H](NC(=O)Nc2cccc(C#N)c2)C1	
> 50	1	COC(=O)c1ccc2c(c1)nc1n2[C@@H](CNC(=O)Nc2ccccc2)COC1	
> 50	42	O=C(Nc1cccc(C(F)(F)F)c1)N[C@H]1CO[C@H]2[C@@H]1OC[C@@H]2OC(=O)Nc1ccc(Oc2ccccc2)cc1	
14		CC(C)(C)c1ccnc(N[C@H]2CO[C@H]3[C@@H]2OC[C@@H]3NC(=O)Nc2cccc(C(F)(F)F)c2)n1	
9.75		COc1ccc(-c2ccnc(N[C@H]3CO[C@H]4[C@@H]3OC[C@@H]4NC(=O)Nc3cccc(C(F)(F)F)c3)n2)cc1	
0.087		COc1ccc(-c2ccnc(N[C@H]3CO[C@H]4[C@@H]3OC[C@@H]4NC(=O)Nc3cccc(C#N)c3)n2)cc1	Activity (SH-SY5Y): Active
6.08		COc1ccccc1-c1ccnc(N[C@H]2CO[C@H]3[C@@H]2OC[C@@H]3NC(=O)Nc2cccc(C#N)c2)n1	Activity (SH-SY5Y): inactive
0.421		COc1ccc(-c2ccnc(N[C@H]3CO[C@H]4[C@@H]3OC[C@@H]4NC(=O)Nc3cc(OC)cc(OC)c3)n2)cc1	Activity (SH-SY5Y): Active
4.04		O=C(Nc1cccc(C(F)(F)F)c1)N[C@H]1CO[C@H]2[C@@H]1OC[C@@H]2Nc1nccc(-c2cccs2)n1	
0.117		CCNC(=O)N[C@H]1CO[C@H]2[C@@H]1OC[C@@H]2Nc1nccc(-c2ccc(OC)cc2)n1	Activity (SH-SY5Y): Active
2.08		N#Cc1cccc(NC(=O)N[C@H]2CO[C@H]3[C@@H]2OC[C@@H]3Nc2nccc(-c3cccc(F)c3)n2)c1	Activity (SH-SY5Y): Active
2.7		O=C(Nc1ccccc1)N[C@H]1CO[C@H]2[C@@H]1OC[C@@H]2Nc1nccc(-c2cccs2)n1	
11.9		O=C(Nc1cccc(C(F)(F)F)c1)N[C@H]1CO[C@H]2[C@@H]1OC[C@@H]2Nc1nccc(C2CCCC2)n1	
27		COc1ccccc1-c1ccnc(N[C@H]2CO[C@H]3[C@@H]2OC[C@@H]3NC(=O)Nc2cccc(C(F)(F)F)c2)n1	
0.56		COc1ccc(-c2ccnc(N[C@H]3CO[C@H]4[C@@H]3OC[C@@H]4NC(=O)Nc3ccccc3)n2)cc1	Activity (SH-SY5Y): Active
0.412		COc1ccc(-c2ccnc(N[C@H]3CO[C@H]4[C@@H]3OC[C@@H]4NC(=O)Nc3ccc(C(C)=O)cc3)n2)cc1	Activity [4]: > 50%; Activity [5]: > 50%; Activity [6]: 33.8%; Activity [7]: > 50%; Activity [8]: > 50%; Activity (Homo sapiens): > 50%; Activity [9]: > 50%; Activity [10]: > 50%; Activity [11]: > 50%; Activity [12]: > 50%; Activity (SH-SY5Y): Active
5.66		CN(C)c1ccc(-c2ccnc(N[C@H]3CO[C@H]4[C@@H]3OC[C@@H]4NC(=O)Nc3cccc(C(F)(F)F)c3)n2)cc1	
2.95		O=C(Nc1cccc(C(F)(F)F)c1)N[C@H]1CO[C@H]2[C@@H]1OC[C@@H]2Nc1nccc(-c2ccco2)n1	
